Measurements pooled from the literature.
Target: MAP kinase-interacting serine/threonine-protein kinase 2 (MKNK2, Homo sapiens, UniProt Q9HBH9)

For `CN(C)c1nccc(-c2cnn3ncccc23)n1`, the remaining binding was 28% (binding; 1 µM).
The remaining binding of `CCN1CCN(Cc2ccc(C(=O)Nc3ccc(C)c(Oc4ccc5c(c4)CC(=O)N5)c3)cc2C(F)(F)F)CC1` is reported as 95% (binding; competition with immobilised ligand; 1 µM).
`CN(C(=O)c1ccccc1)c1cc(N(C)c2ccc3c(c2)CCc2ccc(C(=O)NCCN4CCOCC4)cc2C3=O)ccc1F` gave a remaining binding of 100% (cell-free assay; competition with immobilised ligand; 1 µM).
With `C[C@H]1CCN(c2nccc(-c3cnn4ncccc34)n2)C1` the remaining binding was 2.3% (binding; 1 µM).
For `O=C(c1ccc(Nc2nccc(-c3cc4ccccc4s3)n2)cc1)N1CCC(N2CCCC2)CC1`, the remaining binding was 4.6% (binding; competition with immobilised ligand; 1 µM).
`CN(CCCC(F)(F)F)c1nccc(-c2cnn3ncccc23)n1` has a remaining binding of 35% (binding; 1 µM).
With `O=C(O)c1cc(-c2ccc(C3CCNCC3)cc2)c2ccc(-c3ccc(C(F)(F)F)cc3)cc2c1` the remaining binding was 100% (cell-free assay; competition with immobilised ligand; 1 µM).
For `COc1cnc(Nc2cccc(S(N)(=O)=O)c2)nc1N1CCN(c2ccccc2)CC1`, the remaining binding was 59% (binding; competition with immobilised ligand; 1 µM).
`CN(c1ccnc(CNc2nc(Nc3ccc4c(c3)CC(=O)N4)ncc2C(F)(F)F)n1)S(C)(=O)=O` gave a remaining binding of 91% (cell-free assay; competition with immobilised ligand; 1 µM).
The remaining binding of `Cc1cnc(Nc2ccc(C(=O)N3CCC(N4CCCC4)CC3)cc2)nc1-c1cc2ccccc2s1` is reported as 5.4% (binding; competition with immobilised ligand; 1 µM).
With `O=C(NCC1CCOCC1)c1n[nH]cc1NC(=O)c1c(F)cccc1F` the remaining binding was 100% (binding; competition with immobilised ligand; 1 µM).
`CNCc1ccccc1-c1csc([C@H](C)Nc2nc(C)nc3cc(OC)c(OC)cc23)c1` has a remaining binding of 71% (cell-free assay; competition with immobilised ligand; 1 µM).
The remaining binding of `Cc1cnn2ncc(-c3ccnc(N(C)C)n3)c2c1` is reported as 49% (binding; 1 µM).
`CNC(=O)c1ccc(Nc2ncc(C(F)(F)F)c(NCc3nccnc3N(C)S(C)(=O)=O)n2)cc1` has a remaining binding of 100% (cell-free assay; competition with immobilised ligand; 0.1 µM).
For `COc1cc(C(=O)N2CCC(N3CCN(C)CC3)CC2)ccc1Nc1ncc2c(n1)N(C)c1ccccc1C(=O)N2C`, the remaining binding was 1.2% (binding; competition with immobilised ligand; 10 µM).
The remaining binding of `Nc1ncc2c(n1)-c1c([nH]c3ccc(C#CC4CC4)cc13)CCCC2` is reported as 77% (binding; competition with immobilised ligand; 1 µM).
`C[C@@H]1CN(c2ccc3ncc(-c4ccc5[nH]nc(C6CC6)c5c4)n3n2)C[C@H](C)O1` has a remaining binding of 75% (binding; competition with immobilised ligand; 50 nM).
For `N[C@@H]1CCN(c2nccc(-c3cnn4ncccc34)n2)C1`, the remaining binding was 14% (binding; 1 µM).
`C[C@@H](c1ccc(-n2cnc3c(N)ncnc32)cc1)N1CCc2nn(C)c(Cc3ccccc3)c2C1=O` has a remaining binding of 62% (binding; competition with immobilised ligand; 0.1 µM).
`O=C(NCCCN1CCOCC1)c1ccc(Nc2nccc(-c3cc4ccccc4s3)n2)cc1` has a remaining binding of 28% (binding; competition with immobilised ligand; 1 µM).
The remaining binding of `COc1ncc2cc3ccccc3nc2c1C#N` is reported as 98% (cell-free assay; competition with immobilised ligand; 5 µM).
With `CO[C@H]1CC[C@H](CNc2ccc(S(=O)(=O)NC(=O)c3ccc(N4CCN(CC5=C(c6ccc(Cl)cc6)CC(C)(C)CC5)CC4)cc3Oc3cnc4[nH]ccc4c3)cc2[N+](=O)[O-])CC1` the remaining binding was 73% (cell-free assay; competition with immobilised ligand; 1 µM).
With `CN(c1nccc(-c2cnn3ncccc23)n1)C1CC1` the remaining binding was 77% (binding; 1 µM).
For `COCCOc1nc(-c2ccc(Cl)nc2)nc2c1CN(C(=O)c1ncn3ccccc13)CC2`, the remaining binding was 100% (cell-free assay; competition with immobilised ligand; 0.1 µM).
The remaining binding of `C=CC(=O)N1CCC(C(=O)NCC(=O)N2CCN(c3nc(-c4cnc(N)nc4C(F)F)nc(N4CCOCC4)n3)CC2)CC1` is reported as 100% (binding; competition with immobilised ligand; 1 µM).
